From ChEMBL document CHEMBL3259741, “Three new cucurbitane triterpenoids from Hemsleya penxianensis and their cytotoxic activities” (Bioorg Med Chem Lett, 2014)
≈ marks a conversion by molar mass, not a printed value.

Key:
Format in all cases: functional, cell-based
[1] = Cytotoxicity against human H460 cells after 48 hrs by MTT assay; conditions: NCI-H460, 48 h
Outline: (§1)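 Cells in RPMI1640 with 15% FBS were trypsinized (0.25%) and seeded at 1 × 10^5/mL, then incubated 24 h at 37 °C in 5% CO2. Agents were added at final concentrations of 50, 10, 2, 0.4 and 0.08 for a further 48 h. MTT (0.5%) was applied for 4 h, formazan dissolved in DMSO, and OD read at 570 nm. % inhibition = (OD0−ODS)/OD0; IC50 was taken as 50% growth inhibition. Mean of three experiments in triplicate.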

SW-620 = assay: Cytotoxicity against human SW620 cells after 48 hrs by MTT assay; conditions: SW-620, 48 h; outline: as §1
COLO 205 = assay: Cytotoxicity against human COLO205 cells after 48 hrs by MTT assay; conditions: COLO 205, 48 h
Outline: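 COLO205 cells were grown in RPMI1640 with 15% FBS, seeded at 2 × 10^5/mL, and incubated 24 h at 37 °C in 5% CO2. Agents were then given at final 50, 10, 2, 0.4 and 0.08 for 48 h. Read-out used 0.5% MTT for 4 h, DMSO solubilization and OD at 570 nm. Inhibition = (OD0−ODS)/OD0; IC50 = concentration giving 50% inhibition. Mean of three experiments in triplicate.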

SMILES	IC50 [1] [µg/mL]	IC50 (SW-620) [µg/mL]	IC50 (COLO 205) [µg/mL]
C/C(C=O)=C\CC[C@@H](C)[C@H]1CC[C@@]2(C)[C@@H]3CC=C4[C@@H](CC[C@H](O[C@@H]5O[C@H](CO)[C@@H](O)[C@H](O)[C@H]5O)C4(C)C)[C@]3(C)C(=O)C[C@]12C	0.46 (≈ 0.746 µM)	0.64 (≈ 1.04 µM)	0.78 (≈ 1.26 µM)
CC(=O)O[C@@H]1C[C@@]2(C)[C@@H]3CC=C4[C@@H](C[C@H](O)[C@@H](O)C4(C)C)[C@]3(C)C(=O)C[C@]2(C)[C@H]1C(C)(O)C(=O)/C=C/C(C)(C)O (stereo partly drawn)	3.43 (≈ 6.12 µM)	0.42 (≈ 0.749 µM)	0.44 (≈ 0.785 µM)
CC(=O)O[C@@H]1C[C@@]2(C)[C@@H]3CC=C4[C@@H](C[C@H](O[C@@H]5O[C@H](CO)[C@@H](O)[C@H](O)[C@H]5O)[C@@H](O)C4(C)C)[C@]3(C)C(=O)C[C@]2(C)[C@H]1C(C)(O)C(=O)/C=C/C(C)(C)OC(C)=O (stereo partly drawn)	8.55 (≈ 11.2 µM)	6.63 (≈ 8.67 µM)	24.9 (≈ 32.6 µM)
C[C@H](CCC=C(CO)CO)[C@H]1CC[C@@]2(C)[C@@H]3CC=C4[C@@H](CC[C@H](O[C@@H]5O[C@H](CO)[C@@H](O)[C@H](O)[C@H]5O)C4(C)C)[C@]3(C)[C@H](O)C[C@]12C	2.96 (≈ 4.65 µM)	1.99 (≈ 3.12 µM)	3.84 (≈ 6.03 µM)
CC(C)(O)CCC(=O)[C@](C)(O)[C@H]1[C@H](O)C[C@@]2(C)[C@@H]3CC=C4[C@@H](C[C@H](O)[C@@H](O)C4(C)C)[C@]3(C)C(=O)C[C@]12C	7.09 (≈ 13.6 µM)	1.03 (≈ 1.98 µM)	0.64 (≈ 1.23 µM)
CC(=O)OC(C)(C)CCC(=O)[C@](C)(O)[C@H]1[C@H](O)C[C@@]2(C)[C@@H]3CC=C4[C@@H](C[C@H](O)[C@@H](O)C4(C)C)[C@]3(C)C(=O)C[C@]12C [HEMSLECIN A]	11.5 (≈ 20.5 µM)	1.11 (≈ 1.97 µM)	1.09 (≈ 1.94 µM)
